Measured values: ChEMBL document CHEMBL4014329, “Selective Inhibition of Escherichia coli RNA and DNA Topoisomerase I by Hoechst 33258 Derived Mono- and Bisbenzimidazoles” (J Med Chem, 2017)
pIC50: −log10 of the molar value. In brackets after ≈: the same amount, converted by molar mass. Activity calls are given as the source filed them. The rule behind the calls is not given here.

Experiments:
Enterococcus faecium = assay: Antibacterial activity against Enterococcus faecium BM4105RF after 24 hrs by microbroth dilution method; type: functional
How it was run: (§1)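 Mueller-Hinton broth cultures grown at 37 °C with shaking to log phase, pelleted, resuspended in 0.85% saline to OD625 0.1. Broth microdilution per CLSI guidelines, final inoculum 5 × 10^5 CFU/mL, in triplicate, 24 h at 37 °C. Growth read as OD625. MIC is the lowest concentration giving complete growth inhibition versus untreated controls.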

Enterobacter cloacae = assay: Antibacterial activity against Enterobacter cloacae ATCC 13047 after 24 hrs by microbroth dilution method; type: functional; conditions: ATCC 13047, 24 h
How it was run: (§2)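 Microbroth dilution per CLSI guidelines. Organisms grown in Mueller−Hinton broth at 37 °C with shaking to log phase, pelleted, resuspended in 0.85% saline to OD625 0.1. Final inoculum 5 × 10^5 CFU/mL; triplicate; 24 h at 37 °C. OD625 read; MIC = lowest concentration completely inhibiting growth versus untreated controls.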

Escherichia coli [1] = assay: Inhibition of Escherichia coli DNA gyrase using relaxed plasmid pBAD-GFPuv as substrate after 30 mins by agarose gel electrophoresis
Acinetobacter baumannii = assay: Antibacterial activity against Acinetobacter baumannii ATCC 19606 after 24 hrs by microbroth dilution method; type: functional; conditions: ATCC 19606 = CIP 70.34 = JCM 6841, 24 h; how it was run: as §2
Escherichia coli [2] = assay: Antibacterial activity against Escherichia coli ATCC 25922 after 24 hrs by microbroth dilution method; type: functional; conditions: ATCC 25922, 24 h; how it was run: as §2
Staphylococcus aureus [3] = assay: Antibacterial activity against methicillin-resistant Staphylococcus aureus A960649 after 24 hrs by microbroth dilution method; type: functional; conditions: A960649, 24 h; how it was run: as §1
Shigella flexneri = assay: Antibacterial activity against Shigella flexneri 2457NR517 after 24 hrs by microbroth dilution method; type: functional; conditions: 2457NR517, 24 h; how it was run: as §1
[4] = tested on: Staphylococcus epidermidis; assay: Antibacterial activity against Staphylococcus epidermidis ATCC 12384 after 24 hrs by microbroth dilution method; type: functional; conditions: ATCC 12384, 24 h; how it was run: as §2
Staphylococcus aureus [5] = assay: Antibacterial activity against methicillin-resistant Staphylococcus aureus 33591 after 24 hrs by microbroth dilution method; type: functional; conditions: Staphylococcus aureus, 33591, 24 h; how it was run: as §1
Klebsiella pneumoniae = assay: Antibacterial activity against Klebsiella pneumoniae NR15410 after 24 hrs by microbroth dilution method; type: functional; conditions: NR15410, 24 h; how it was run: as §2
Pseudomonas aeruginosa = assay: Antibacterial activity against Pseudomonas aeruginosa ATCC 27853 after 24 hrs by microbroth dilution method; type: functional; conditions: ATCC 27853, 24 h; how it was run: as §2
DU-145 = assay: Cytotoxicity against human DU145 cells after 48 hrs by SRB assay; type: cell-based; conditions: for Activity: human, du-145, 48 h; for pIC50: Homo sapiens, DU-145, 48 h
How it was run: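 Cells cultured per ATCC protocols, seeded and grown 24 h (37 °C, 5% CO2), then treated in triplicate at final 20, 10, 5, 2.5, 1.25, 0.625 and 0.0625 μM for 48 h. Fixed with cold TCA (16% final, 4 °C, 1 h), stained with SRB in 1% acetic acid, dye solubilized in 10 mM Tris base, A560 read. IC50 derived; study in duplicate.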

Escherichia coli [6] = assay: Inhibition of Escherichia coli RNA topoisomerase 1 using circular RNA as substrate up to 50 uM after 1.5 hrs by SDS-PAGE analysis
How it was run: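 10 nM E. coli topoisomerase I premixed with reaction buffer and inhibitor diluted in DMSO, then circular RNA substrate added; 1.5 h incubation. Stopped with proteinase K/SDS/EDTA buffer. Trefoil RNA knot product separated from circular substrate on 15% TBE−urea gels and detected by phosphorimaging. DMSO-only control included.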

[7] = Binding affinity to dA60.dT60 B-DNA duplex (unknown origin) assessed as change in melting temperature at 10 uM by UV-vis spectrophotometric analysis
How it was run: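 UV melting of dA60·dT60 at 1 μM/duplex with compound at 10 μM. Buffer 10 mM sodium cacodylate, 0.1 mM EDTA, 100 mM NaCl, pH 7.0; duplex pre-annealed from 95 °C. Compound stocks in DMSO diluted into buffer. Heating at 0.2 °C/min, monitored at 260 nm, points every 1.0 °C; Tm taken from derivatives.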

[8] = Inhibition of Escherichia coli DNA topoisomerase 1 using plasmid pBAD-GFPuv as substrate after 15 mins by agarose gel electrophoresis
How it was run: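 E. coli topoisomerase I at 6 nM relaxing 150 ng supercoiled pBAD-GFPuv. 15 min at 37 °C, phenol-stopped, 1% agarose gel, ethidium stain. IC50 is the concentration leaving 50% DNA supercoiled; three independent determinations.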

Enterococcus faecalis = assay: Antibacterial activity against Enterococcus faecalis ATCC 29212 after 24 hrs by microbroth dilution method; type: functional; conditions: ATCC 29212, 24 h; how it was run: as §2
Citrobacter freundii = assay: Antibacterial activity against Citrobacter freundii 4747CFAA after 24 hrs by microbroth dilution method; type: functional; how it was run: as §2
[9] = Binding affinity to dA60.dT60 B-DNA duplex (unknown origin) assessed as induction of biphasic transition at <5 uM by UV-vis spectrophotometric analysis
Escherichia coli [10] = assay: Antibacterial activity against Escherichia coli K-12 after 24 hrs by microbroth dilution method; type: functional; conditions: K-12, 24 h; how it was run: as §2
Staphylococcus aureus [11] = assay: Antibacterial activity against Staphylococcus aureus ATCC 29213 after 24 hrs by microbroth dilution method; type: functional; conditions: ATCC 29213, 24 h; how it was run: as §2
Staphylococcus aureus [12] = assay: Antibacterial activity against Staphylococcus aureus ATCC 33591 after 24 hrs by microbroth dilution method; type: functional; conditions: ATCC 33591, 24 h; how it was run: as §2
DNA topoisomerase 1 = biological target: T1, DNA topoisomerase 1 (Homo sapiens, UniProt P11387); assay: Inhibition of human DNA topoisomerase 1 using plasmid pBAD-GFPuv as substrate after 30 mins by agarose gel electrophoresis
T1 sequence (P11387 whole entry): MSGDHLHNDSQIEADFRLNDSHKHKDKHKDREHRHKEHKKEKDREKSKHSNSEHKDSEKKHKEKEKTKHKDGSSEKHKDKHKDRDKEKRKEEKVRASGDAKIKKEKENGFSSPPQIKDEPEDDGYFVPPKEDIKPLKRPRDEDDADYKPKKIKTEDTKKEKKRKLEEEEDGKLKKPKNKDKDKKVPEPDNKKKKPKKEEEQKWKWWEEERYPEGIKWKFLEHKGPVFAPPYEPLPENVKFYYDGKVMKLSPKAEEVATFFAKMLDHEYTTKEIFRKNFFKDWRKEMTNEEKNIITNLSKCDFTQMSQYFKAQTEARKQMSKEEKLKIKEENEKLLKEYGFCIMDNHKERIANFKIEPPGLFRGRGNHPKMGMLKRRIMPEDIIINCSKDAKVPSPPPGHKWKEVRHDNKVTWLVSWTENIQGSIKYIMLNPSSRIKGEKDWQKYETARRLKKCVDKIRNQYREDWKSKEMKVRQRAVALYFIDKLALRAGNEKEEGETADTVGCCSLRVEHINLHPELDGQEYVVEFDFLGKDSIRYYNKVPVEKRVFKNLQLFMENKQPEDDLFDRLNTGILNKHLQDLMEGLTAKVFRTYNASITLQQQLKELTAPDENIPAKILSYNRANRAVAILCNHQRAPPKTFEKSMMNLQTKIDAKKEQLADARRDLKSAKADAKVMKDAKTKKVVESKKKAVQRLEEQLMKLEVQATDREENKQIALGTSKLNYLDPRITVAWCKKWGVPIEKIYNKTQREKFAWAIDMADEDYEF

SMILES | MIC (Enterococcus faecium) | MIC (Enterobacter cloacae) | inhibition (Escherichia coli [1]) | MIC (Acinetobacter baumannii) | MIC (Escherichia coli [2]) | MIC (Staphylococcus aureus [3]) | MIC (Shigella flexneri) | MIC [4] | MIC (Staphylococcus aureus [5]) | MIC (Klebsiella pneumoniae) | MIC (Pseudomonas aeruginosa) | Activity (DU-145) | inhibition (Escherichia coli [6]) | ΔTm [7] | MIC (Enterococcus faecalis) | MIC (Citrobacter freundii) | Activity [9] | MIC (Escherichia coli [10]) | MIC (Staphylococcus aureus [11]) | MIC (Staphylococcus aureus [12]) | further results
C#CCOCCCCOc1ccc(-c2nc3ccc(-c4nc5ccc(N6CCN(C)CC6)cc5[nH]4)cc3[nH]2)cc1 | 1 to 2 µg/mL (≈ 1.87 to 3.74 µM) | > 32 µg/mL | inactive | 8 µg/mL (≈ 15 µM) | 8 to 16 µg/mL (≈ 15 to 29.9 µM) | 1 to 2 µg/mL (≈ 1.87 to 3.74 µM) | 4 µg/mL (≈ 7.48 µM) | 4 µg/mL (≈ 7.48 µM) | 1 µg/mL (≈ 1.87 µM) | > 32 µg/mL | 16 µg/mL (≈ 29.9 µM) | Toxic | inactive |  |  |  |  |  |  |  | 
C#CCOCCOCCOCCOCCOCCOCCOc1ccc(-c2nc3ccc(-c4nc5ccc(N6CCN(C)CC6)cc5[nH]4)cc3[nH]2)cc1 | ≥ 32 µg/mL | > 32 µg/mL |  | > 32 µg/mL | 16 to 32 µg/mL (≈ 22 to 44 µM) | > 32 µg/mL | ≥ 32 µg/mL | 16 to 32 µg/mL (≈ 22 to 44 µM) | > 32 µg/mL | > 32 µg/mL | 16 to 32 µg/mL (≈ 22 to 44 µM) |  | inactive | 13.1 °C | 16 to 32 µg/mL (≈ 22 to 44 µM) | > 32 µg/mL | Active | 2 to 4 µg/mL (≈ 2.75 to 5.5 µM) | 16 to 32 µg/mL (≈ 22 to 44 µM) | 16 to 32 µg/mL (≈ 22 to 44 µM) | pIC50 [8]: < 4.30; pIC50 (DU-145): < 5.00
C#CCOc1ccc(-c2nc3ccc(-c4nc5ccc(N6CCN(C)CC6)cc5[nH]4)cc3[nH]2)cc1 | 1 to 2 µg/mL (≈ 2.16 to 4.32 µM) | 32 µg/mL (≈ 69.2 µM) | inactive | > 32 µg/mL | 8 µg/mL (≈ 17.3 µM) | 1 to 2 µg/mL (≈ 2.16 to 4.32 µM) | 1 to 2 µg/mL (≈ 2.16 to 4.32 µM) | 1 to 2 µg/mL (≈ 2.16 to 4.32 µM) |  | > 32 µg/mL | 16 µg/mL (≈ 34.6 µM) | Toxic | inactive |  |  | 4 µg/mL (≈ 8.65 µM) |  |  |  |  | 
C#CCCCCOc1ccc(-c2nc3ccc(-c4nc5ccc(N6CCN(C)CC6)cc5[nH]4)cc3[nH]2)cc1 | 1 to 2 µg/mL (≈ 1.98 to 3.96 µM) | > 32 µg/mL | inactive | 16 µg/mL (≈ 31.7 µM) | 8 to 16 µg/mL (≈ 15.9 to 31.7 µM) | 4 µg/mL (≈ 7.93 µM) | 8 µg/mL (≈ 15.9 µM) | 1 to 2 µg/mL (≈ 1.98 to 3.96 µM) | 4 µg/mL (≈ 7.93 µM) | > 32 µg/mL | 16 µg/mL (≈ 31.7 µM) | Toxic | inactive |  |  | > 32 µg/mL |  |  |  |  | 
CN1CCN(c2ccc3nc(-c4ccc5nc(-c6ccc(O)cc6)[nH]c5c4)[nH]c3c2)CC1.Cl.Cl.Cl |  |  |  |  | 8 to 16 µg/mL |  |  |  |  |  | 8 µg/mL |  |  |  | 16 to 32 µg/mL |  |  | 8 µg/mL | > 32 µg/mL | 16 to 32 µg/mL | pIC50 (DU-145): < 5.00
C#Cc1ccc(-c2cn(CCOc3ccc(-c4nc5ccc(N6CCN(C)CC6)cc5[nH]4)cc3)nn2)cc1 | > 32 µg/mL | > 32 µg/mL |  | > 32 µg/mL | 16 µg/mL (≈ 31.8 µM) | > 32 µg/mL | > 32 µg/mL | > 32 µg/mL | > 32 µg/mL | > 32 µg/mL | 16 µg/mL (≈ 31.8 µM) |  |  | 1.9 °C | 16 to 32 µg/mL (≈ 31.8 to 63.5 µM) | > 32 µg/mL | Active | 16 µg/mL (≈ 31.8 µM) | 16 to 32 µg/mL (≈ 31.8 to 63.5 µM) | 16 µg/mL (≈ 31.8 µM) | 
CN1CCN(c2ccc3nc(-c4ccc(OCc5cn(CCCCN=[N+]=[N-])nn5)cc4)[nH]c3c2)CC1 | > 32 µg/mL | > 32 µg/mL |  | > 32 µg/mL | 16 µg/mL (≈ 32.9 µM) | > 32 µg/mL | > 32 µg/mL | > 32 µg/mL | > 32 µg/mL | > 32 µg/mL | 16 µg/mL (≈ 32.9 µM) |  | inactive | 0.5 °C | 16 to 32 µg/mL (≈ 32.9 to 65.8 µM) | > 32 µg/mL | Active | 16 µg/mL (≈ 32.9 µM) | 16 to 32 µg/mL (≈ 32.9 to 65.8 µM) | 16 µg/mL (≈ 32.9 µM) | pIC50 (DNA topoisomerase 1): < 4.30; pIC50 [8]: 4.67
CCOc1ccc(-c2nc3ccc(N4CCN(C)CC4)cc3[nH]2)cc1 | > 32 µg/mL | > 32 µg/mL |  | > 32 µg/mL | 16 µg/mL (≈ 47.6 µM) | > 32 µg/mL | > 32 µg/mL | > 32 µg/mL | > 32 µg/mL | > 32 µg/mL | 16 µg/mL (≈ 47.6 µM) |  |  | 1.7 °C | 16 µg/mL (≈ 47.6 µM) | > 32 µg/mL | Active | 16 µg/mL (≈ 47.6 µM) | 16 to 32 µg/mL (≈ 47.6 to 95.1 µM) | 16 to 32 µg/mL (≈ 47.6 to 95.1 µM) | 
